Experimental data from ChEMBL document CHEMBL4265955, “Synthesis and antiproliferative activity of podocarpane and totarane derivatives” (Eur J Med Chem, 2018).
The source made the active and inactive calls. The rule behind the calls is not given here.

Key:
A549 [1] = test: Antiproliferative activity against human A549 cells after 3 days by sulforhodamine B assay; format: functional, cell-based; settings: A549, 72 h
Method in brief: (§1)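 Cells grown in DMEM with 10% heat-inactivated FBS, penicillin-streptomycin and 2 mM L-glutamine at 37°C, 5% CO2. Seeded at 5 x 10^3 cells/cm², exposed 24 h later to increasing compound concentrations for 3 days. Fixed with cold 10% TCA, stained with 0.4% SRB, dye solubilized in 10 mM Tris pH 10.5, OD read at 492 nm. IC50 taken by linear interpolation of semilog dose-response curve; seven biological replicates, mean ± SEM.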

T84 [2] = test: Antiproliferative activity against human T84 cells after 3 days by sulforhodamine B assay; format: functional, cell-based; settings: T84, 72 h; method in brief: as §1
MCF7 [3] = test: Antiproliferative activity against human MCF7 cells after 3 days by sulforhodamine B assay; format: functional, cell-based; settings: MCF7, 72 h; method in brief: as §1
A549 [4] = test: Cell cycle arrest in human A549 cells assessed as reduction in accumulation at G2/M phase at IC50 after 48 hrs by propidium iodide staining based flow cytometry; format: functional
A549 [5] = test: Induction of apoptosis in human A549 cells assessed as total apoptotic cells at IC50 after 24 hrs by Annexin-V-FITC/propidium iodide staining based flow cytometry (reference value: 13.2%); format: functional
A549 [6] = test: Cell cycle arrest in human A549 cells assessed as reduction in accumulation at S phase at IC50 after 48 hrs by propidium iodide staining based flow cytometry; format: functional
A549 [7] = test: Cell cycle arrest in human A549 cells assessed as reduction in accumulation at G1 phase at IC50 after 48 hrs by propidium iodide staining based flow cytometry; format: functional
MCF7 [8] = test: Potency index, ratio of 5-fluorouracil IC50 to test compound IC50 for human MCF7 cells; format: functional
A549 [9] = test: Cell cycle arrest in human A549 cells assessed as accumulation at G0/G1 phase at IC50 after 24 hrs by propidium iodide staining based flow cytometry (reference value: 60.6%); format: functional
A549 [10] = test: Induction of apoptosis in human A549 cells assessed as increase in Bax to Bcl2 ratio at 0.5 to 1 times IC50 after 24 hrs Western blot analysis; format: functional, cell-based
Method in brief: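 A-549 seeded at 4 x 10^4 cells/cm², treated 24 h later at 0x, 0.5x or 1x IC50 for 24 h. Lysed in SDS sample buffer, proteins separated on 12% acrylamide gels and transferred to nitrocellulose. Blocked 1 h in 3% milk/1% BSA/0.5% Tween-20 in PBS. Probed overnight with mouse monoclonal anti-Bax or anti-Bcl-2, then HRP anti-mouse IgG.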

[11] = Cytotoxicity against human PBMC assessed as cell viability at 2.5 uM by MTT assay relative to control; format: cell-based; settings: PBMC (peripheral blood mononuclear cells), read-out: Activity
Method in brief: (§2)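 PBMC isolated from healthy donor blood by Histopaque-1077 density gradient centrifugation. Cultured in RPMI-1640 with 20% FBS, penicillin-streptomycin and 2 mM glutamine at 37°C, 5% CO2. Exposed to increasing compound concentrations; viability of non-adherent cultures measured by MTT at 570 and 595 nm and expressed against untreated control cultures.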

[12] = Cytotoxicity against human PBMC assessed as cell viability at 5 uM by MTT assay relative to control; format: cell-based; settings: PBMC (peripheral blood mononuclear cells), read-out: Activity; method in brief: as §2
A549 [13] = test: Cell cycle arrest in human A549 cells assessed as accumulation at sub-G1 phase at IC50 after 48 hrs by propidium iodide staining based flow cytometry (reference value: 2.6%); format: functional
T84 [14] = test: Potency index, ratio of 5-fluorouracil IC50 to test compound IC50 for human T84 cells; format: functional
A549 [15] = test: Potency index, ratio of 5-fluorouracil IC50 to test compound IC50 for human A549 cells; format: functional
[16] = Cytotoxicity against human PBMC assessed as cell viability at 1 uM by MTT assay relative to control; format: cell-based; settings: PBMC (peripheral blood mononuclear cells), read-out: Activity; method in brief: as §2
PBMC [17] = test: Cytotoxicity against human PBMC assessed as reduction in cell viability at 10 uM by MTT assay relative to control; format: cell-based; method in brief: as §2
A549 [18] = test: Induction of apoptosis in human A549 cells assessed as viable cells at IC50 after 24 hrs by Annexin-V-FITC/propidium iodide staining based flow cytometry (reference value: 83.6%); format: functional
A549 [19] = test: Cell cycle arrest in human A549 cells assessed as accumulation at G2/M phase at IC50 after 24 hrs by propidium iodide staining based flow cytometry (reference value: 8.8%); format: functional
PBMC [20] = test: Cytotoxicity against human PBMC assessed as reduction in cell viability at 0.5 uM by MTT assay relative to control; format: cell-based
Method in brief: (§3)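 PBMC isolated from healthy donor blood by density gradient centrifugation (Histopaque-1077), cultured in RPMI-1640 with 20% FBS, penicillin-streptomycin and 2 mM glutamine at 37°C, 5% CO2. Cells exposed to increasing compound concentrations for 3 days. Viability read by MTT at 570 and 595 nm and expressed versus untreated control cultures.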

PBMC [21] = test: Cytotoxicity against human PBMC assessed as reduction in cell viability at 0.5 to 10 uM by MTT assay; format: cell-based; method in brief: as §3

Question: Which IC50 (A549 [1]) does the source give for `COC(=O)[C@@]1(C)CCC[C@]2(C)c3cc(O)cc(C(C)C)c3CC[C@@H]12` here?
Answer: 18.6 µM

Question: What about the IC50 (T84 [2]) of the same compound?
Answer: 30.5 µM

Question: What about the IC50 (MCF7 [3]) of the same compound?
Answer: 28.8 µM

Question: Which IC50 (A549 [1]) does the source give for `CC(=O)c1cc2c(cc1O)[C@@]1(C)CCC[C@](C)(CO)[C@@H]1CC2` here?
Answer: 4.8 µM

Question: What about the IC50 (T84 [2]) of the same compound?
Answer: 7.8 µM

Question: What about the IC50 (MCF7 [3]) of the same compound?
Answer: 9.3 µM

Question: For `COC(=O)c1cc(O)cc2c1CC[C@H]1[C@@](C)(C(=O)OC)CCC[C@]21C`, which IC50 (A549 [1]) is on record?
Answer: > 40 µM

Question: And the IC50 (T84 [2])?
Answer: > 40 µM

Question: And the IC50 (MCF7 [3])?
Answer: > 40 µM

Question: What does the source list for `COC(=O)[C@@]1(C)CCC[C@]2(C)c3c(O)c(O)cc(C(C)C)c3CC[C@@H]12`?
Answer: IC50 (A549 [1]): 0.6 µM; Activity (A549 [4]): Active; Activity (A549 [5]): 44%; Activity (A549 [6]): Active; Activity (A549 [7]): Active; Ratio IC50 (MCF7 [8]): 4; IC50 (T84 [2]): 1 µM; Activity (A549 [9]): 53.7%; Activity (A549 [10]): Active; viability at 2.5 µM [11]: 81.3%; viability at 5 µM [12]: 87.7%; Activity (A549 [13]): 70.1%; Ratio IC50 (T84 [14]): 4; Ratio IC50 (A549 [15]): 4; IC50 (MCF7 [3]): 2.8 µM; viability at 1 µM [16]: 86.4%; Activity (PBMC [17]): 21.5%; Activity (A549 [18]): 54.2%; Activity (A549 [19]): 14.5%

Question: Which IC50 (A549 [1]) does the source give for `C=C(C)c1cc(O)cc2c1CC[C@H]1[C@@](C)(C(=O)OC)CCC[C@]21C` here?
Answer: 23.7 µM

Question: And the IC50 (T84 [2])?
Answer: 30.7 µM

Question: And the IC50 (MCF7 [3])?
Answer: 26.1 µM

Question: For `O=c1[nH]cc(F)c(=O)[nH]1` [FLUOROURACIL], which IC50 (A549 [1]) is on record?
Answer: 7.1 µM

Question: And the IC50 (T84 [2])?
Answer: 3.4 µM

Question: And the IC50 (MCF7 [3])?
Answer: 7.8 µM

Question: What does the source list for `COC(=O)c1cc2c(cc1O)[C@@]1(C)CCC[C@](C)(C(=O)OC)[C@@H]1CC2`?
Answer: IC50 (A549 [1]): 17.2 µM; IC50 (T84 [2]): 20.7 µM; IC50 (MCF7 [3]): 21.7 µM

Question: For `COC(=O)c1cc2c(cc1OC)[C@@]1(C)CCC[C@](C)(C(=O)OC)[C@@H]1CC2`, which IC50 (A549 [1]) is on record?
Answer: > 40 µM

Question: And the IC50 (T84 [2])?
Answer: > 40 µM

Question: What about the IC50 (MCF7 [3]) of the same compound?
Answer: > 40 µM

Question: Which IC50 (A549 [1]) does the source give for `COC(=O)[C@@]1(C)CCC[C@]2(C)C3=C(CC[C@@H]12)C(C(C)C)=CC(=O)C3=O` here?
Answer: 6.8 µM

Question: And the Activity (PBMC [20])?
Answer: 25%

Question: And the IC50 (T84 [2])?
Answer: 11.4 µM

Question: What about the viability at 2.5 µM [11] of the same compound?
Answer: 64.7%

Question: What about the viability at 5 µM [12] of the same compound?
Answer: 58.3%

Question: And the IC50 (MCF7 [3])?
Answer: 1.1 µM

Question: What about the Activity (PBMC [21]) of the same compound?
Answer: Toxic

Question: What about the viability at 1 µM [16] of the same compound?
Answer: 69.2%

Question: What about the Activity (PBMC [17]) of the same compound?
Answer: 43.8%
